ChEMBL document CHEMBL1159067, “Benzimidazole- and indole-substituted 1,3'-bipyrrolidine benzamides as histamine H3 receptor antagonists” (Bioorg Med Chem Lett, 2010)
Converted amounts (≈) assume the structure as drawn. The source made the active and inactive calls. The calls are words filed in the database; no cut-off is given here.

Key:
Histamine H3 receptor [1] = biological target: Histamine H3 receptor (Homo sapiens, UniProt Q9Y5N1); test: Displacement of [3H](R)-alpha-methylhistamine from human cloned histamine H3 receptor expressed in HEK293T cells by liquid scintillation spectrometry; assay type: cell-based, HEK-293T
[2] = Aqueous solubility at pH 3.1; assay type: physicochemical; conditions: aqueous medium
[3] = Permeability by PAMPA; assay type: ADME; conditions: read-out: permeability
Procedure, shortened: (§1)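 Passive permeability was measured by PAMPA, or by its blood–brain barrier variant PAMPA–BBB. Each gives effective permeability in units of 10^-6 cm/s.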

[4] = Blood-brain barrier permeability by PAMPA-BBB assay; assay type: ADME; procedure, shortened: as §1
[5] = Permeability across apical to basolateral side of human Caco-2 cell membrane; assay type: ADME, cell-based; conditions: read-out: permeability
Caco-2 = test: Ratio of permeability across basolateral to apical side over apical to basolateral side of human Caco-2 cell membrane
[6] = Oral bioavailability in rat at 10 mg/kg; assay type: ADME, organism-based; conditions: in vivo
[7] = AUC in rat plasma at 10 mg/kg, ip; assay type: ADME, organism-based; design: dose 10 mg/kg, route intraperitoneal
[8] = Tmax in rat plasma at 10 mg/kg, ip; assay type: ADME, organism-based; design: dose 10 mg/kg, route intraperitoneal
[9] = Half life in rat at 10 mg/kg, po; assay type: ADME, organism-based; design: dose 10 mg/kg, route oral; conditions: in vivo
[10] = Fraction unbound in rat brain at 10 mg/kg, ip; assay type: ADME, organism-based; design: dose 10 mg/kg, route intraperitoneal
[11] = AUC in rat brain at 10 mg/kg, ip; assay type: ADME, organism-based; design: dose 10 mg/kg, route intraperitoneal
[12] = Cmax in rat brain at 10 mg/kg, ip; assay type: ADME, organism-based; design: dose 10 mg/kg, route intraperitoneal
[13] = Cmax in rat at 10 mg/kg, po; assay type: ADME, organism-based; design: dose 10 mg/kg, route oral; conditions: in vivo
[14] = Volume of distribution at steady state in rat at 2 mg/kg, iv; assay type: ADME, organism-based; design: dose 2 mg/kg, route intravenous; conditions: in vivo, read-out: Vdss
[15] = Cmax in rat plasma at 10 mg/kg, ip; assay type: ADME, organism-based; design: dose 10 mg/kg, route intraperitoneal
[16] = Plasma clearance in rat at 2 mg/kg, iv; assay type: ADME, organism-based; design: dose 2 mg/kg, route intravenous
[17] = Tmax in rat at 10 mg/kg, po; assay type: ADME, organism-based; design: dose 10 mg/kg, route oral; conditions: in vivo
[18] = AUC in rat at 10 mg/kg, po; assay type: ADME, organism-based; design: dose 10 mg/kg, route oral; conditions: plasma
[19] = Tmax in rat brain at 10 mg/kg, ip; assay type: ADME, organism-based; design: dose 10 mg/kg, route intraperitoneal
[20] = AUC in rat plasma at 30 mg/kg, ip; assay type: ADME, organism-based; design: dose 30 mg/kg, route intraperitoneal
Rattus norvegicus [21] = test: Decrease in (R)-alpha-methylhistamine-induced water intake in rat at 10 mg/kg, ip; assay type: functional, organism-based; design: dose 10 mg/kg
Procedure, shortened: (§2)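 Water intake was induced in rats by the H3R agonist (R)-α-methylhistamine, which acts via central H3R. Antagonist was dosed ip. Significance was p <0.05 versus vehicle and versus (R)-α-methylhistamine alone.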

[22] = AUC in rat brain at 30 mg/kg, ip; assay type: ADME, organism-based; design: dose 30 mg/kg, route intraperitoneal
Histamine H3 receptor [23] = biological target: Histamine H3 receptor (Rattus norvegicus, UniProt Q9QYN8); test: Binding affinity to rat histamine H3 receptor
[24] = Tmax in rat brain at 30 mg/kg, ip; assay type: ADME, organism-based; design: dose 30 mg/kg, route intraperitoneal
[25] = Cmax in rat brain at 30 mg/kg, ip; assay type: ADME, organism-based; design: dose 30 mg/kg, route intraperitoneal
[26] = Cmax in rat plasma at 30 mg/kg, ip; assay type: ADME, organism-based; design: dose 30 mg/kg, route intraperitoneal
Rattus norvegicus [27] = test: Reversal of delay-induced retention deficit behavior in ip dosed rat assessed as differential novel and familiar object recognition; assay type: functional; conditions: read-out: MED
Procedure, shortened: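 Rats received test compound ip at 0.1, 0.3, 1 or 3 mg/kg, or vehicle, before the learning trial. Exploration of the novel and familiar objects was then scored. Groups were compared with vehicle, with significance at p <0.03 and p <0.005.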

Rattus norvegicus [28] = test: Decrease in (R)-alpha-methylhistamine-induced water intake in rat at 30 mg/kg, ip; assay type: functional, organism-based; design: dose 30 mg/kg; procedure, shortened: as §2
[29] = Ratio of AUC in rat brain to plasma at 30 mg/kg, ip; assay type: ADME, organism-based; design: dose 30 mg/kg, route intraperitoneal; conditions: brain and plasma
Procedure, shortened: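 Rats given a single 30 mg/kg intraperitoneal injection. Brain and plasma exposure were measured, with Cmax and Tmax recorded for each. The ratio is brain AUC (h ng/mL) divided by plasma AUC.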

[30] = Fraction unbound in rat brain at 30 mg/kg, ip; assay type: ADME, organism-based; design: dose 30 mg/kg, route intraperitoneal
[31] = Tmax in rat plasma at 30 mg/kg, ip; assay type: ADME, organism-based; design: dose 30 mg/kg, route intraperitoneal

Chain of Histamine H3 receptor (Homo sapiens, UniProt Q9Y5N1) (Q9Y5N1 whole entry): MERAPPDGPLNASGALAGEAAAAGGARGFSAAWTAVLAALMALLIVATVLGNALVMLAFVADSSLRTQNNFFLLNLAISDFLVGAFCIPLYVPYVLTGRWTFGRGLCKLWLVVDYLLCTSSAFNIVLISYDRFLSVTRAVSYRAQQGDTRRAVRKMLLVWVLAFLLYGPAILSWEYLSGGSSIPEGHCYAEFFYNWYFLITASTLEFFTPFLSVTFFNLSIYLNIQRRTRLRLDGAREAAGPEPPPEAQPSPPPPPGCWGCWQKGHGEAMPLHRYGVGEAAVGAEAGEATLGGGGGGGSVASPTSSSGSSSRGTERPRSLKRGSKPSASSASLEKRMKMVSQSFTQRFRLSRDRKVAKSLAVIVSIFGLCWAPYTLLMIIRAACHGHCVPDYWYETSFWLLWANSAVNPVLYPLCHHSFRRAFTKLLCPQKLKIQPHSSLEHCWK
Chain of Histamine H3 receptor (Rattus norvegicus, UniProt Q9QYN8) (Q9QYN8 whole entry): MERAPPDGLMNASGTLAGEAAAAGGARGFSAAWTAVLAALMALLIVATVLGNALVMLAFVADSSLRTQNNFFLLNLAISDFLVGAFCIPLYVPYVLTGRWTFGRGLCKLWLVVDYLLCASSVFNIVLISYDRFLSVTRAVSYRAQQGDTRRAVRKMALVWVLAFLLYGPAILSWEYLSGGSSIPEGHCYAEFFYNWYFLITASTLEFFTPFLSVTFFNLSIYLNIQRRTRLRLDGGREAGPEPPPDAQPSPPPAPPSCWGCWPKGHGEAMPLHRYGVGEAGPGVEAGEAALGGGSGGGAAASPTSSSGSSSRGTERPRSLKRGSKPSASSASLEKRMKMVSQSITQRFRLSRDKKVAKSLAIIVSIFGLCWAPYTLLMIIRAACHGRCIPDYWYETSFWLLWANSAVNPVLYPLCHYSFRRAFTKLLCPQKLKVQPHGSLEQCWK

Row | Structure (SMILES) | Ki (Histamine H3 receptor [1]) | solubility [2] | Papp [3] | pBBB [4] | further results
1 | CN(C)[C@H]1CCN(C(=O)c2ccc(Cn3c(-c4ccccc4)nc4ccccc43)cc2)C1 | 65 nM |  |  |  | 
2 | O=C(c1ccc(Cn2ccc3cc(Cl)ccc32)cc1)N1CC[C@H](N2CCCC2)C1 | 130 nM | 10 µg/mL (≈ 24.5 µM) | 7.8 ×10⁻⁶ cm/s | 8.1 ×10⁻⁶ cm/s | 
3 | CN(C)[C@@H]1CCN(C(=O)c2ccc(Cn3c(-c4ccccc4)nc4ccccc43)cc2)C1 | 440 nM |  |  |  | 
4 | CCN(C)C1CCN(C(=O)c2ccc(Cn3c(-c4ccccc4)nc4ccccc43)cc2)C1 (stereo unspecified) | 91 nM |  |  |  | 
5 | O=C(c1ccc(Cn2c(-c3ccccc3)nc3ccccc32)cc1)N1CCC(N2CCCC2)C1 (stereo unspecified) | 10 nM |  |  |  | 
6 | Cc1nc2ccccc2n1Cc1ccc(C(=O)N2CCC(N(C)C)C2)cc1 (stereo unspecified) | 17 nM |  |  |  | 
7 | O=C(c1ccc(Cn2ccc3ccccc32)cc1)N1CC[C@H](N2CCCC2)C1 | 15 nM | 28 µg/mL (≈ 75 µM) | 8.3 ×10⁻⁶ cm/s | 9.4 ×10⁻⁶ cm/s | 
8 | CN(C)C1CCN(C(=O)c2ccc(Cn3c(-c4ccccn4)nc4ccccc43)cc2)C1 (stereo unspecified) | 235 nM |  |  |  | 
9 | O=C(c1ccc(Cn2ccc3ccc(Cl)cc32)cc1)N1CC[C@H](N2CCCC2)C1 | 150 nM | 13 µg/mL (≈ 31.9 µM) | 7.3 ×10⁻⁶ cm/s | 8.6 ×10⁻⁶ cm/s | 
10 | CN(CCO)C1CCN(C(=O)c2ccc(Cn3c(-c4ccccc4)nc4ccccc43)cc2)C1 (stereo unspecified) | 1200 nM |  |  |  | 
11 | Cc1nc2ccccc2n1Cc1ccc(C(=O)N2CC[C@H](N3CCCC3)C2)cc1 |  | 32 µg/mL (≈ 82.4 µM) | 0.3 ×10⁻⁶ cm/s | 4 ×10⁻⁶ cm/s | 
12 | CN(C)C1CCN(C(=O)c2ccc(Cn3cnc4ccccc43)cc2)C1 (stereo unspecified) | 390 nM |  |  |  | 
13 | O=C(c1ccccc1Cn1cnc2ccccc21)N1CCC(N2CCCC2)C1 (stereo unspecified) | 4000 nM |  |  |  | 
14 | CN(C)C1CCN(C(=O)c2ccc(Cn3c(-c4ccccc4)nc4ccccc43)cc2)C1 (stereo unspecified) | 100 nM | > 100 µg/mL | 4.4 ×10⁻⁶ cm/s | 9.4 ×10⁻⁶ cm/s | Papp A→B [5]: 84.9 ×10⁻⁶ cm/s; Ratio (Caco-2): 1.3
15 | O=C(c1ccc(Cn2cnc3ccccc32)cc1)N1CC[C@H](N2CCCC2)C1 |  | 51 µg/mL (≈ 136 µM) | 0.3 ×10⁻⁶ cm/s | 3.7 ×10⁻⁶ cm/s | bioavailability [6]: 93%; AUC [7]: 1040 ng·h/mL; Tmax [8]: 1 h; half-life [9]: 1.3 h; fraction unbound [10]: 0.138; AUC [11]: 231 ng·h/mL; Cmax [12]: 0.245 µM; Cmax [13]: 1750 ng/mL; Vd [14]: 3.6 L/kg; Cmax [15]: 388 ng/mL; clearance [16]: 56 mL/min/kg; Tmax [17]: 0.4 h; AUC [18]: 2740 ng·h/mL; Tmax [19]: 1 h
16 | O=C(c1cccc(Cn2cnc3ccccc32)c1)N1CCC(N2CCCC2)C1 (stereo unspecified) | 400 nM |  |  |  | 
17 | O=C(c1ccc(Cn2ccc3cccc(Cl)c32)cc1)N1CC[C@H](N2CCCC2)C1 | 2.5 nM | 18 µg/mL (≈ 44.1 µM) | 6.5 ×10⁻⁶ cm/s | 7 ×10⁻⁶ cm/s | AUC [20]: 2180 ng·h/mL; Activity (Rattus norvegicus [21]): Active; AUC [22]: 15000 ng·h/mL; bioavailability [6]: 5%; Ki (Histamine H3 receptor [23]): 21.7 nM; half-life [9]: 1.9 h; Tmax [24]: 0.5 h; Cmax [25]: 16 µM; Cmax [26]: 1090 ng/mL; minimal effective dose (Rattus norvegicus [27]): 0.3 mg/kg; Activity (Rattus norvegicus [28]): Active; Kp [29]: 6.9; Cmax [13]: 22 ng/mL; Vd [14]: 7.3 L/kg; clearance [16]: 112 mL/min/kg; fraction unbound [30]: 0.035; Tmax [31]: 0.5 h; Tmax [17]: 1.2 h; AUC [18]: 63 ng·h/mL
